Data: ChEMBL document CHEMBL4513216, “Probing the Open Global Health Chemical Diversity Library for Multistage-Active Starting Points for Next-Generation Antimalarials” (ACS Infect Dis, 2020)

Assay: Toxicity liver stage against HepG2, at 10uM
Assay type: cell-based
Parameters: test concentration 10 uM, cell line HepG2-A16-CD81EGFP
Conditions: human, HepG2-A16-CD81EGFP cells; read-out: INHIBITION
In short: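 Uninfected HepG2-A16-CD81EGFP cells, 3 × 10^3 per well, 1536-well, plated on prespotted compound at 10 μM final, parasite-free screening media added to match infected plates; puromycin 10 μM positive, DMSO 0.5% negative; run in parallel with 48 h PbLuc assay at 37 °C, 5% CO2; viability by CellTiter-Glo luminescence, normalized to controls.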

Row | SMILES | cytotoxicity at 10 µM [%]
1 | O=C(c1cccn2ccnc12)N1CCCN(c2cccnn2)CC1 | 1.68
2 | CCc1c(C(=O)O)nnn1-c1cccc(C)c1C | -16.1
3 | CC(C)N1CCC(CC(=O)NC[C@H]2CCc3ccccc3O2)CC1 | 2.04
4 | CN(C)CCNC(=O)c1sc2ccccc2c1C1CCC(CN)CC1 (stereo not drawn) | -15.3
5 | N#Cc1cccnc1N1CCCN(C(=O)CCc2nccs2)CC1 | -11.5
6 | CCC(=O)NC(C)c1ccccc1C (stereo not drawn) | 0.245
7 | CCn1cnnc1CNC(=O)NC(c1ccccc1)C1CCCC1 (stereo not drawn) | 12
8 | CCN(CC)c1ccc(C(=O)NCc2cccnc2-n2cncn2)cn1 | 11.7
9 | COCC[C@]1(O)CCN(Cc2nc(C(C)C)cs2)C[C@H]1C | -6.26
10 | c1csc(CN2CCCN(c3ccc(Cn4ccnc4)cn3)CC2)c1 | -18.2
11 | CCC(=O)NCc1cc(Br)ccc1OC(F)F | 17.2
12 | CCN(CC)c1ccc(CNC(=O)c2ccc(=O)[nH]n2)cn1 | 4.16
13 | COc1nccc(N2CC[C@@H](N3CCN(C)CC3)[C@H](O)C2)c1C#N | -147
14 | CC(C)CNC(=O)N1CCOC2(CCNCC2)C1 | 9.28
15 | Cc1[nH]ccc1C(=O)NC1CCC(N2C(=O)CCC2=O)CC1 (stereo not drawn) | -3.81
16 | CCOC1COC2(CCN(CC3CC3)CC2)C1 (stereo not drawn) | -106
17 | O=C(CCn1cccn1)N1CCSCC1 | -5.92
18 | NC(=O)C(NC1CCN(Cc2ccc(F)cc2)CC1)c1ccccc1 (stereo not drawn) | -5.4
19 | c1cncc(CN2CCCC3(COCCN(c4cncnc4)C3)C2)c1 (stereo not drawn) | -73.3
20 | FC(F)(F)C1CCCn2c(CNCc3cccs3)nnc21 (stereo not drawn) | 3.79
21 | CNc1nc(C(=O)N2CCCC(c3nccn3CC3CCC3)C2)cs1 (stereo not drawn) | -16.7
22 | CNc1ncccc1CN1CCN(C(C)=O)CC(C(N)=O)C1 (stereo not drawn) | 2.31
23 | CC(=O)c1nn(-c2ccccc2)c(C)c1C(C)=O | 2.27

Row | SMILES | cytotoxicity at 10 µM [%]
24 | COc1c(C(=O)NC(C)Cc2ccccc2Cl)c(C)nn1C (stereo not drawn) | -0.686
25 | Cn1cc(NC(=O)CCc2ccsc2)ccc1=O | -2.9
26 | COC1C[C@@H]2CN(C(=O)c3cc4ccc(F)cc4[nH]3)C[C@@H]2C1 (stereo partly drawn) | 2.93
27 | COc1cccc2c1OCC(NC(=O)NCc1cccs1)C2 (stereo not drawn) | -11
28 | CO[C@@H]1CCN(C(=O)c2ccccn2)[C@H]1Cc1ccccc1 | 4.89
29 | Nc1cc(CCCNC(=O)NC2CC2)nn1-c1ccccc1 | 1.54
30 | CC(NC(=O)NCCCn1cncn1)c1ccc(C#N)cc1 (stereo not drawn) | -2.6
31 | CN(Cc1nccn1CC(F)(F)F)C(=O)c1ccc(F)c(F)c1 | -0.394
32 | Cc1sc2ncnc(N3CCC(N(C)Cc4cnn(C)c4)CC3)c2c1C | -2.98
33 | COc1ccc(C)cc1CN1CCn2cccc2C1C (stereo not drawn) | 18.3
34 | O=C(Nc1cn[nH]c1)N1CCCCCC1c1ccncc1 (stereo not drawn) | -3.4
35 | O=C(Nc1ccccc1)NC1CCN(C2CCOC2)CC1 (stereo not drawn) | 7.76
36 | N#Cc1cccc(OC2CCN(C(=O)c3cncc(O)c3)CC2)c1 | 7.28
37 | Cc1cc(NC(C)C(=O)N2CCN(c3ncccn3)CC2)ccc1F (stereo not drawn) | 7.77
38 | CC(C)CS(=O)(=O)N1C[C@@H]2C[C@H](C(=O)N(C)C)[C@H](C1)O2 | 8.66
39 | O=C(c1csc(-c2ccco2)n1)N1CCN2CCCCC2C1 (stereo not drawn) | 5.6
40 | Cc1ccc2[nH]c(-c3cn(C4CCNCC4)nn3)nc2c1C | -4.92
41 | COC(=O)c1cc(OCC2CCC2)cc(C(=O)N[C@@H]2CNCC[C@H]2O)c1 | -12
42 | Cc1n[nH]c(C2CN(CC(=O)NCCc3ccccc3)CCO2)n1 (stereo not drawn) | 10.2
43 | Cc1nn(C)c(N(C)C)c1CNCc1cccc(Cl)c1 | -8.27
44 | COCCN1CCC(CNC(=O)C2(C#N)CCCCC2)CC1 | -11.1
45 | O=C(c1cn(-c2cc(N3CCOCC3)ncn2)cn1)N1CCSCC1 | -18.3
46 | CNc1ccnc(NCCC(=O)Nc2ccccc2OC)n1 | -1.62

Row | SMILES | cytotoxicity at 10 µM [%]
47 | O=C(NCCO)c1coc(CN2CCN(c3ccccc3F)CC2)n1 | -11.2
48 | CS(=O)(=O)N1CCO[C@@H]2CN(C(=O)COC3CCCC3)C[C@@H]2C1 | 7.04
49 | O=C(NCCCNC(=O)c1cccc(O)c1)NCc1ccccc1F | -6.42
50 | CC(C)C(=O)N1CCC2(CC1)[C@@H]1CN(C(=O)N(C)C)C[C@@H]1C(=O)N2C | 1.76
51 | C[C@@H]1CC[C@@H](C)N1C(=O)c1cc(COc2ccccc2)[nH]n1 | 4.82
52 | Cc1cccc(NC(=O)Nc2c[nH]c(=O)[nH]c2=O)c1C | 8.2
53 | CCCC(NC(=O)c1cc(C)c(F)cc1F)c1nnn[nH]1 (stereo not drawn) | -2.59
54 | Cc1nc(CN2CCO[C@H]3CN(C(=O)c4ccncc4)C[C@H]32)cs1 | -146
55 | Cc1nccc([C@H]2C[C@@H]3CCN(S(=O)(=O)N(C)C)C[C@H]3O2)n1 | -10.8
56 | CC(Cc1ccc2c(c1)OCO2)c1cn(CCc2c[nH]cn2)nn1 (stereo not drawn) | 8.66
57 | COCCN1CCO[C@H]2CCN(C(=O)c3ccnnc3)CC[C@@H]21 | 0.196
58 | COCCN1CCC(c2cncc(-c3cccc(Cl)c3)n2)CC1 | -29.9
59 | CCc1nc2n(n1)CC(NCC(=O)Nc1nccs1)CC2 (stereo not drawn) | -7.13
60 | COc1ncccc1NC(=O)NCC(O)c1ccc(F)cc1F (stereo not drawn) | 30.9
61 | Cc1c(Cl)cccc1NC(=O)CCNc1ccc(C#N)cn1 | -0.106
62 | Cc1nc(C)n(CC2CN(CCOc3ccc(C#N)cc3)CCO2)n1 (stereo not drawn) | -2.69
63 | O=S(=O)(CCNCc1cc(O)c2cc(F)ccc2n1)N1CCCC1 | -39.5
64 | CC(C)CNc1nc(C(=O)/N=c2\[nH]nc(C(C)(C)C)s2)cs1 | 9.6
65 | CCc1ccccc1CN1CCn2nc(CNC(C)=O)cc2C1 | 5.18
66 | COCCC1CCCCN1C(=O)c1coc(COc2ccccc2F)n1 (stereo not drawn) | 3.97
67 | CSCC(=O)N1CCCC(c2cc(C)[nH]n2)C1 (stereo not drawn) | -11.3
68 | O=c1[nH]cc(N2CCCCC2)c(=O)[nH]1 | 5.55
69 | CCN(CC)C(=O)C1CCCN(CC(=O)Nc2c(C)nn(CC)c2C)C1 (stereo not drawn) | 2.13

Row | SMILES | cytotoxicity at 10 µM [%]
70 | CN1CCC(NC(=O)Nc2ccc(F)c(Br)c2)C1=O (stereo not drawn) | -137
71 | CN1N=C(C(=O)N2CCN(c3ncccn3)CC2)CCC1=O | 3.62
72 | CC(NC(=O)NCCCn1ccnc1)c1nncn1C (stereo not drawn) | 0.277
73 | CC(Cn1ccnc1)NC(=O)N1CCCN(Cc2cccs2)CC1 (stereo not drawn) | -12.4
74 | CC1CCN(C(=O)CSc2nc3c(cnn3CCO)c(=O)[nH]2)CC1 | 7.98
75 | COCCC(=O)N[C@H]1CC[C@H](Nc2nccc(-c3ccncc3)n2)C1 | 11.5
76 | CCN(CC)C(=O)C(c1ccccc1)N1CCn2c(C)nnc2C1 (stereo not drawn) | 5.57
77 | CCC(Nc1nnnn1-c1ccccc1)C(=O)NCc1ccsc1 (stereo not drawn) | -3.56
78 | CCN(CC)Cc1cc(C(=O)N2CCC3(CCN(C)CC3)C2)c(C)o1 | 4.92
79 | CN(C1CCCCC1)S(=O)(=O)N1CCN(Cc2ccco2)CC1 | -81.7
80 | CCN(CC)CCSc1nnc(N2CCN(c3ccccc3)CC2)s1 | -21.9
81 | CS(=O)(=O)NCCN1CCCC1c1ccc(Cl)cc1 (stereo not drawn) | 3.6
82 | COCCc1noc(CN2CCCC(Cn3cncn3)C2)n1 (stereo not drawn) | -2.55
83 | O=S(=O)(c1ccccc1Br)N1CCC2(CC1)OCCS2 | -1.86
84 | COCCOCC(=O)Nc1ccc(F)cc1C | 12.8
85 | COCC(C)NC(=O)CN1CCC(C)CC1 (stereo not drawn) | -9.32
86 | COC1CCCN(C(=O)NCCCF)C1 (stereo not drawn) | 0.215
87 | CC1(C)OCC(CNC(=O)c2cnn(-c3cc(Cl)ccc3Cl)c2N)O1 (stereo not drawn) | 2.84
88 | COc1cccc(-c2cc(C(=O)NCCCn3nc(C)cc3C)[nH]n2)c1 | -5.86
89 | CCN1CCN(c2ccc(C(=O)NC(C)CCOC)cc2)CC1 (stereo not drawn) | 8.7
90 | O=C(O)C1CCN(C[C@H]2CC[C@@H](Cc3ccc4c(c3)OCO4)O2)CC1 | -7.48
91 | CCNC(=O)CN1CCSC2(CCCCC2)C1 | -2.64
92 | CCc1nc(CNCC2(C(N)=O)CCOCC2)cs1 | -3.97

Row | SMILES | cytotoxicity at 10 µM [%]
93 | Cc1noc(C)c1C(C)C(=O)N1CCCN(Cc2cscn2)CC1 (stereo not drawn) | -4.28
94 | Cc1cc(CN2CCO[C@H]3[C@H](OCc4csc(C)n4)CC[C@@H]32)no1 | 5.86
95 | CC(C)c1ccc(CCC(=O)N2CCOCC2c2ncon2)cc1 (stereo not drawn) | -4.56
96 | CN1CCC2(CC1)CN(C(=O)c1cccnc1)Cc1ccccc12 | -66.2
97 | Cc1nn(C)c(N(C)C)c1CNC(C)COc1ccc(F)cc1 (stereo not drawn) | -4.38
98 | CN(C)C(=O)C1CCCN1C(=O)c1ccc(Cn2ccnc2)o1 (stereo not drawn) | -0.304
99 | CCS(=O)(=O)N1CCN(CC2CC2)c2ncccc2C1 | 7.97
100 | CCc1cnc(C)nc1NC(CC)c1cnn(C)c1 (stereo not drawn) | -11.7
101 | Cc1ccoc1C(=O)NCCS(=O)(=O)N1CCSCC1 | -2.65
102 | O=C(Cn1ccc2ccccc21)NC[C@@H]1CCCN2CCCC[C@H]12 | -4.16
103 | CC(C)CNC(=O)C1(Cc2ccccc2-c2ccccc2)CCNC1 (stereo not drawn) | -17.8
104 | c1coc(CN2CCOC3(COCCN(Cc4ccncc4)C3)C2)c1 (stereo not drawn) | 4.03
105 | O=C(NCCOc1ccc(C(F)(F)F)cn1)c1ccoc1 | -10.1
106 | OC1CCN(CCCNc2ncccn2)CC1 | 2.68
107 | CC(C)C1SCC(=O)Nc2c1cnn2C(C)C (stereo not drawn) | 4
108 | CN(C)C(=O)NCC(=O)N(C)Cc1cc(-c2ccccc2)no1 | 1.14
109 | COc1c(CNCCC(=O)NC2CCCCC2)c(C(C)C)nn1C | -10.4
110 | CN(C(=O)c1ccc(S(=O)(=O)NC(C)(C)C)cc1)C1(C#N)CCC1 | 3.07
111 | CCN1CC(C(=O)N2CCN(c3nsc4ccccc34)CC2)CCC1=O (stereo not drawn) | 16.2
112 | c1ccc(CN2Cc3[nH]nc(COCC4CC4)c3C2)nc1 | -1.83
113 | NC(=O)C1CCN(C(=O)Cn2ccc3cc(Br)ccc32)CC1 | 11.1
